Data taken from ChEMBL document CHEMBL4732224, “Structure activity refinement of phenylsulfonyl piperazines as antimalarials that block erythrocytic invasion” (Eur J Med Chem, 2021).
Converted amounts (≈) assume the structure as drawn. The source made the active and inactive calls. The rule behind the calls is not given here.

Assays:
[1] = test system: HepG2; test: Cytotoxicity against human HePG2 cells assessed as growth inhibition after 48 hrs by Cell Titer-Glo assay; assay type: cell-based; settings: HepG2, 48 h
[2] = Solubility of compound in PBS at pH 6.5 by nephelometric analysis; assay type: physicochemical
[3] = test system: Plasmodium falciparum; test: Antimalarial activity against Plasmodium falciparum 3D7 incubated for 72 hrs by LDH assay; assay type: functional, organism-based; settings: 3D7, 72 h
How it was run: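 Asexual blood-stage P. falciparum 3D7 parasites were cultured with compound for 72 h, and viability was read by lactate dehydrogenase (LDH) activity.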

[4] = Intrinsic clearance in mouse liver microsomes at 1 uM in presence of NADPH measured up to 60 mins by LC-MS analysis; assay type: ADME, Microsome; settings: read-out: CLH
[5] = test system: Plasmodium falciparum; test: Antimalarial activity against asexual blood stages of Plasmodium falciparum 3D7 infected in human RBC by Live cell microscopic method; assay type: functional, organism-based; settings: 3D7, Erythrocyte
[6] = test system: Plasmodium falciparum; test: Antimalarial activity against asexual blood stage of artemisinin-resistant Plasmodium falciparum Cam3.12539T cambodian isolate assessed as reduction in cell viability after 72 hrs by EtBr staining based flow cytometric analysis; assay type: functional, organism-based; settings: Cam3.12539T cambodian isolat
[7] = test system: Plasmodium falciparum; test: Antimalarial activity against Plasmodium falciparum NF54 late stage ([…]) expressing Pfs16-LUC-GFP assessed as growth inhibition at 20 uM by high content imaging assay relative to control; assay type: functional; settings: read-out: GI
[8] = test system: Plasmodium falciparum; test: Antimalarial activity against Plasmodium falciparum NF54 late stage ([…]) expressing Pfs16-LUC-GFP assessed as growth inhibition by high content imaging assay; assay type: functional, organism-based
[9] = test system: Plasmodium falciparum; test: Antimalarial activity against schizonts stage of Plasmodium falciparum D10 expressing GFP infected in human RBC assessed as reduction in ring stage formation at 4 times of EC90 concentration after 6 hrs by flow cytometric analysis; assay type: functional, organism-based
[10] = test system: Plasmodium knowlesi; test: Antimalarial activity against asexual blood stage of Plasmodium knowlesi YHI assessed as reduction in cell viability after 48 hrs by EtBr staining based flow cytometric analysis; assay type: functional, organism-based
[11] = test system: Plasmodium falciparum; test: Antimalarial activity against schizonts stage of Plasmodium falciparum D10 expressing PEXEL-Nluc infected in human RBC assessed as reduction in invasion at 5 times of EC90 concentration preincubated for 30 mins followed by compound wash out and measured after 24 hrs by luminometric method; assay type: functional, organism-based
[12] = test system: Plasmodium falciparum; test: Antimalarial activity against schizonts stage of Plasmodium falciparum D10 expressing GFP infected in human RBC assessed as reduction in merozoites invade to RBC at 4 times of EC90 concentration after 6 hrs by flow cytometric analysis; assay type: functional, organism-based
[13] = test system: Plasmodium falciparum; test: Antimalarial activity against asexual blood stage of chloroquine-resistant Plasmodium falciparum Dd2 assessed as reduction in cell viability after 72 hrs by EtBr staining based flow cytometric analysis; assay type: functional, organism-based; settings: Dd2, 72 h
[14] = test system: Plasmodium falciparum; test: Antimalarial activity against Plasmodium falciparum NF54 early stage (1 to 3) expressing Pfs16-LUC-GFP assessed as growth inhibition at 20 uM by high content imaging assay relative to control; assay type: functional; settings: read-out: GI
[15] = test system: Plasmodium falciparum; test: Antimalarial activity against asexual blood stage of Mefloquine-resistant Plasmodium falciparum W2mef assessed as reduction in cell viability after 72 hrs by EtBr staining based flow cytometric analysis; assay type: functional, organism-based
[16] = test system: Plasmodium falciparum; test: Antimalarial activity against Plasmodium falciparum NF54 early stage (1 to 3) expressing Pfs16-LUC-GFP assessed as growth inhibition by high content imaging assay; assay type: functional, organism-based
[17] = test system: Plasmodium falciparum; test: Antimalarial activity against asexual blood stage of chloroquine-resistant Plasmodium falciparum 7G8 assessed as reduction in cell viability after 72 hrs by EtBr staining based flow cytometric analysis; assay type: functional, organism-based; settings: 7G8, 72 h
[18] = test system: Plasmodium falciparum; test: Antimalarial activity against asexual blood stage of Plasmodium falciparum 3D7 assessed as reduction in cell viability after 72 hrs by EtBr staining based flow cytometric analysis; assay type: functional, organism-based; settings: 3D7, 72 h
[19] = Selectivity ratio of IC50 for antimalarial activity against asexual blood stage of chloroquine-resistant Plasmodium falciparum 7G8 to IC50 for antimalarial activity against asexual blood stage of Plasmodium falciparum 3D7; assay type: functional

CLint scaled at 1 µM [4] [mL/min/kg]	EC50 [5] [nM]	Structure (SMILES)	EC50 [1] [µM]	solubility kinetic [2] [µM]	EC50 [3] [nM]	microsomal CLint at 1 µM [4] [µL/min/mg]	EC50 [6] [nM]	inhibition of growth at 20 µM [7] [%]	EC50 [8] [µM]	Activity [9]	EC50 [10] [nM]	Activity [11]	Activity [12]	EC50 [13] [nM]	inhibition of growth at 20 µM [14] [%]	EC50 [15] [nM]	EC50 [16] [µM]	EC50 [17] [nM]	EC50 [18] [nM]	Ratio IC50 [19]
–	–	C[C@@H](C(=O)N1CCCC1)N1CCN(S(=O)(=O)c2ccc(C(C)(C)C)cc2)CC1	> 40	25 (≈ 10.2 µg/mL)	300	–	–	–	–	–	–	–	–	–	–	–	–	–	–	–
–	–	CC(C(=O)N1CCc2ccccc2C1(C)C)N1CCN(S(=O)(=O)c2ccc(C(C)(C)C)cc2)CC1 (stereo not given)	31	< 1.6	180	> 866	–	–	–	–	–	–	–	–	–	–	–	–	–	–
> 2100	900	CC(C(=O)N1CCCC1)N1CCN(S(=O)(=O)c2ccc(C(C)(C)C)cc2)CC1 (stereo not given)	> 40	–	690	–	–	–	–	–	–	–	–	–	–	–	–	–	–	–
–	–	C[C@@H](C(=O)N1CCC(F)(F)CC1)N1CCN(S(=O)(=O)c2ccc(C(C)(C)C)cc2)CC1	> 40	–	200	–	80	47	> 10	Active	260	Active	Active	110	59	90	> 10	110	50	–
–	–	C[C@@H](C(=O)N1CCc2ccccc2C1(C)C)N1CCN(S(=O)(=O)c2ccc(C(C)(C)C)cc2)CC1	26	–	110	–	20	59	> 10	Active	90	Active	Active	60	79	40	> 10	30	10	–
–	–	C[C@@H](C(=O)N1CC2CC2C1)N1CCN(S(=O)(=O)c2ccc(C(C)(C)C)cc2)CC1 (stereo not given in full)	> 40	–	130	–	60	36	> 10	Active	140	Active	Active	70	44	60	> 10	80	30	–
–	–	C[C@@H](C(=O)N1CCCC1)N1CCN(S(=O)(=O)c2ccc([Si](C)(C)C)cc2)CC1	> 40	–	490	> 866	–	–	–	–	–	–	–	–	–	–	–	–	–	–
–	–	C[C@@H](C(=O)N1CCCCC1)N1CCN(S(=O)(=O)c2ccc(C(C)(C)C)cc2)CC1	> 40	–	200	–	1300	41	> 10	Active	1300	Active	Active	860	49	490	> 10	5100	610	8
